According to ChEMBL document CHEMBL1151932, “Antiviral effect of ribonuclease conjugated oligodeoxynucleotides targeting the IRES RNA of the hepatitis C virus” (Bioorg Med Chem Lett, 2009):
The source made the active and inactive calls. The calls are words filed in the database; no cut-off is given here.

Key:
Hepatitis C virus [1] = assay: Antiviral activity against HCV infected in human Huh7.5.1 cells assessed as reduction in viral replication treated through microporation 17 hrs prior to infection for 4 hrs measured after 20 hrs by luciferase assay relative to control; format: functional, Hepacivirus hominis, Huh-7; parameters: scale not given: the % may be the effect or the level left
Procedure, shortened: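 Huh7.5.1 cells electroporated (microporation) with ODNs at 10–1000 nM, then infected with HCVcc; replication read 20 h after infection. Triplicate runs; signal normalised to cell number by WST-1 and expressed as percent of scrambled-sequence non-specific ODN control.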

Hepatitis C virus [2] = assay: Antiviral activity against HCV infected in human Huh7.5.1 cells assessed as reduction in viral replication at 1000 nM treated through microporation 17 hrs prior to infection for 4 hrs measured after 20 hrs by luciferase assay; format: functional, organism-based; settings: Hepacivirus hominis, Huh-7
Procedure, shortened: (§1)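 Huh7.5.1 cells were microporated with oligodeoxynucleotide (10–1000 nM) and infected with reporter HCVcc (FL-J6/JFH-5/C19Rluc2AUbi construct) about 17 h later. Viral replication was read 20 h after infection, normalized to cell number by WST-1, and expressed as % of a scrambled-sequence non-specific ODN control. Triplicate.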

Hepatitis C virus [3] = assay: Antiviral activity against HCV infected in human Huh7.5.1 cells assessed as reduction in viral replication treated through microporation 17 hrs prior to infection for 4 hrs measured after 20 hrs by luciferase assay; format: functional, organism-based; settings: Hepacivirus hominis; Huh-7; procedure, shortened: as §1
Hepatitis C virus [4] = assay: Cytotoxicity against HCV infected in human Huh7.5.1 cells treated through microporation for < 17 hrs prior to 4 hrs infection period measured after 20 hrs postinfection by luciferase assay; format: organism-based; settings: hepacivirus hominis, huh-7, 20 h
Hepatitis C virus [5] = assay: Antiviral activity against HCV infected in human Huh7.5.1 cells at 100 nM treated through lipofection after 17 hrs of infection by luciferase assay; format: functional, organism-based; settings: Hepacivirus hominis, Huh-7
Procedure, shortened: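 Huh7.5.1 cells were infected with reporter HCVcc (FL-J6/JFH-5/C19Rluc2AUbi construct) without trypsinization. After 17 h, cells were transfected with oligodeoxynucleotide using a lipid reagent (10–1000 nM tested). Replication signal was normalized to cell number by WST-1 and expressed as % of a scrambled-sequence non-specific ODN control. Triplicate.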

Hepatitis C virus [6] = assay: Cytotoxicity against HCV infected in human Huh7.5.1 cells treated through microporation for 17 hrs prior to 4 hr infection period measured after 20 hrs postinfection by luciferase assay; format: organism-based; settings: hepacivirus hominis, huh-7, 20 h
Hepatitis C virus [7] = assay: Antiviral activity against HCV infected in human Huh7.5.1 cells assessed as reduction in viral replication at 100 nM treated through microporation 17 hrs prior to infection for 4 hrs measured after 20 hrs by luciferase assay; format: functional, organism-based; settings: Hepacivirus hominis, Huh-7; procedure, shortened: as §1
Hepatitis C virus [8] = assay: Antiviral activity against HCV infected in human Huh7.5.1 cells at 1000 nM treated through lipofection after 17 hrs of infection by luciferase assay; format: functional, Hepacivirus hominis, Huh-7
Procedure, shortened: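 Huh7.5.1 cells first infected with HCVcc; after 17 h, ODNs transfected by lipid reagent at 10–1000 nM. Triplicate runs; signal normalised to cell number by WST-1 and expressed as percent of non-specific scrambled ODN control.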

[9] = tested on: Internal ribosome entry site (IRES); assay: Inhibition of HCV IRES RNA fragment-mediated translation in human Huh7.5.1 cells treated through microporation 17 hrs prior to infection for 4 hrs measured after 20 hrs by reticulocyte based translation assay; format: cell-based; settings: Hepacivirus hominis; Huh-7
[10] = tested on: Internal ribosome entry site (IRES); assay: Inhibition of HCV IRES RNA fragment-mediated translation in human Huh7.5.1 cells treated through microporation 17 hrs prior to infection for 4 hrs measured after 20 hrs by luciferase reporter gene assay; format: cell-based; settings: Hepacivirus hominis; Huh-7
Hepatitis C virus [11] = assay: Antiviral activity against HCV in cell-free system at 100 nM; format: functional; settings: Hepacivirus hominis

SMILES | Activity (Hepatitis C virus [1]) [%] | Activity (Hepatitis C virus [2]) | Activity (Hepatitis C virus [3]) | Activity (Hepatitis C virus [4]) | Activity (Hepatitis C virus [5]) | Activity (Hepatitis C virus [6]) | Activity (Hepatitis C virus [7]) | Activity (Hepatitis C virus [8]) [%] | Activity [9] | Activity [10] | Activity (Hepatitis C virus [11])
Cc1cn([C@@H]2O[C@H](COP(=O)(O)O[C@H]3[C@@H](O)[C@H](n4ccc(N)nc4=O)O[C@@H]3COP(=O)(O)O[C@H]3[C@@H](O)[C@H](n4cnc5c(N)ncnc54)O[C@@H]3COP(=O)(O)O[C@H]3[C@@H](O)[C@H](n4cc(C)c(=O)[nH]c4=O)O[C@@H]3COP(=O)(O)O[C@H]3[C@@H](O)[C@H](n4ccc(N)nc4=O)O[C@@H]3COP(=O)(O)O[C@H]3[C@@H](O)[C@H](n4cnc5c(N)ncnc54)O[C@@H]3COP(=O)(O)O[C@H]3[C@@H](O)[C@H](n4ccc(N)nc4=O)O[C@@H]3COP(=O)(O)O[C@H]3[C@@H](O)[C@H](n4cnc5c(N)ncnc54)O[C@@H]3COP(=O)(O)O[C@H]3[C@@H](O)[C@H](n4cnc5c(N)ncnc54)O[C@@H]3COP(=O)(O)O[C@H]3[C@@H](O)[C@H](n4ccc(N)nc4=O)O[C@@H]3COP(=O)(O)O[C@H]3[C@@H](O)[C@H](n4ccc(N)nc4=O)O[C@@H]3COP(=O)(O)O[C@H]3[C@@H](O)[C@H](n4ccc(N)nc4=O)O[C@@H]3COP(=O)(O)O[C@H]3[C@@H](O)[C@H](n4cnc5c(N)ncnc54)O[C@@H]3CO)[C@@H](OP(=O)(O)OC[C@H]3O[C@@H](n4ccc(N)nc4=O)[C@H](O)[C@@H]3OP(=O)(O)OC[C@H]3O[C@@H](n4cnc5c(=O)[nH]c(N)nc54)[C@H](O)[C@@H]3OP(=O)(O)OC[C@H]3O[C@@H](n4cnc5c(=O)[nH]c(N)nc54)[C@H](O)[C@@H]3OP(=O)(O)OC[C@H]3O[C@@H](n4cnc(N)cc4=O)C[C@@H]3OP(=O)(O)OCCCNC(=O)CCc3c[nH]cn3)[C@H]2O)c(=O)[nH]c1=O | 50 | inactive | Dose-dependent effect | Toxic | Active | Non-toxic | Active | 50 | – | – | –
Cc1cn([C@@H]2O[C@H](COP(=O)(O)O[C@H]3[C@@H](O)[C@H](n4ccc(N)nc4=O)O[C@@H]3COP(=O)(O)O[C@H]3C(O)[C@H](n4cnc5c(N)ncnc54)O[C@@H]3COP(=O)(O)O[C@H]3[C@@H](O)[C@H](n4ccc(N)nc4=O)O[C@@H]3COP(=O)(O)O[C@H]3[C@@H](O)[C@H](n4cnc5c(N)ncnc54)O[C@@H]3COP(=O)(O)O[C@H]3[C@@H](O)[C@H](n4cnc5c(N)ncnc54)O[C@@H]3COP(=O)(O)O[C@H]3[C@@H](O)[C@H](n4ccc(N)nc4=O)O[C@@H]3COP(=O)(O)O[C@H]3[C@@H](O)[C@H](n4ccc(N)nc4=O)O[C@@H]3COP(=O)(O)O[C@H]3C[C@H](n4ccc(N)nc4=O)O[C@@H]3COP(=O)(O)OCCCNC(=O)C(CCCc3c[nH]cn3)CCCc3c[nH]cn3)[C@@H](OP(=O)(O)OC[C@H]3O[C@@H](n4cnc5c(N)ncnc54)[C@H](O)[C@@H]3OP(=O)(O)OC[C@H]3O[C@@H](n4ccc(N)nc4=O)C(O)[C@@H]3OP(=O)(O)OC[C@H]3O[C@@H](n4cc(C)c(=O)[nH]c4=O)[C@H](O)[C@@H]3OP(=O)(O)OC[C@H]3O[C@@H](n4ccc(N)nc4=O)[C@H](O)[C@@H]3OP(=O)(O)OC[C@H]3O[C@@H](n4cnc5c(=O)[nH]c(N)nc54)[C@H](O)[C@@H]3OP(=O)(O)OC[C@H]3O[C@@H](n4cnc5c(=O)[nH]c(N)nc54)[C@H](O)[C@@H]3OP(=O)(O)OC[C@H]3O[C@@H](n4cnc(N)cc4=O)[C@H](O)[C@@H]3OP(=O)(O)O)[C@H]2O)c(=O)[nH]c1=O (stereo not given in full) | – | – | – | – | Active | Non-toxic | – | 50 | Active | Active | inactive
Cc1cn([C@@H]2O[C@H](COP(=O)(O)O[C@H]3[C@@H](O)[C@H](n4ccc(N)nc4=O)O[C@@H]3COP(=O)(O)O[C@H]3[C@@H](O)[C@H](n4cnc5c(N)ncnc54)O[C@@H]3COP(=O)(O)O[C@H]3[C@@H](O)[C@H](n4cc(C)c(=O)[nH]c4=O)O[C@@H]3COP(=O)(O)O[C@H]3[C@@H](O)[C@H](n4ccc(N)nc4=O)O[C@@H]3COP(=O)(O)O[C@@H]3[C@@H](COP(=O)(O)O[C@H]4[C@@H](O)[C@H](n5ccc(N)nc5=O)O[C@@H]4COP(=O)(O)O[C@H]4[C@@H](O)[C@H](n5cnc6c(N)ncnc65)O[C@@H]4COP(=O)(O)O[C@H]4[C@@H](O)[C@H](n5cnc6c(N)ncnc65)O[C@@H]4COP(=O)(O)O[C@H]4[C@@H](O)[C@H](n5ccc(N)nc5=O)O[C@@H]4COP(=O)(O)O[C@H]4[C@@H](O)[C@H](n5ccc(N)nc5=O)O[C@@H]4COP(=O)(O)O[C@H]4[C@@H](O)[C@H](n5ccc(N)nc5=O)O[C@@H]4COP(=O)(O)O[C@H]4C[C@H](n5cnc6c(N)ncnc65)O[C@@H]4COP(=O)(O)OCCCNC(=O)CCc4c[nH]cn4)OC(n4cnc5c(N)ncnc54)[C@@H]3O)[C@@H](OP(=O)(O)OC[C@H]3O[C@@H](n4ccc(N)nc4=O)[C@H](O)[C@@H]3OP(=O)(O)OC[C@H]3O[C@@H](n4cnc5c(=O)[nH]c(N)nc54)[C@H](O)[C@@H]3OP(=O)(O)OC[C@H]3O[C@@H](n4cnc5c(=O)[nH]c(N)nc54)[C@H](O)[C@@H]3OP(=O)(O)OC[C@H]3O[C@@H](n4ccc(N)nc4=O)[C@H](O)[C@@H]3OP(=O)(O)O)[C@H]2O)c(=O)[nH]c1=O (stereo not given in full) | 50 | inactive | Dose-dependent effect | Toxic | Active | Non-toxic | Active | 50 | – | – | –
Cc1cn([C@@H]2O[C@H](COP(=O)(O)O[C@H]3[C@@H](O)[C@H](n4ccc(N)nc4=O)O[C@@H]3COP(=O)(O)O[C@H]3[C@@H](O)[C@H](n4ccc(N)nc4=O)O[C@@H]3COP(=O)(O)O[C@H]3[C@@H](O)[C@H](n4ccc(N)nc4=O)O[C@@H]3COP(=O)(O)O[C@H]3[C@@H](O)[C@H](n4cnc5c(N)ncnc54)O[C@@H]3COP(=O)(O)O[C@H]3[C@@H](O)[C@H](n4cnc5c(N)ncnc54)O[C@@H]3COP(=O)(O)O[C@H]3[C@@H](O)[C@H](n4ccc(N)nc4=O)O[C@@H]3CO)[C@@H](OP(=O)(O)OC[C@H]3O[C@@H](n4cnc5c(N)ncnc54)[C@H](O)[C@@H]3OP(=O)(O)OC[C@H]3O[C@@H](n4cnc5c(=O)[nH]c(N)nc54)[C@H](O)[C@@H]3OP(=O)(O)OC[C@H]3O[C@@H](n4cc(C)c(=O)[nH]c4=O)[C@H](O)[C@@H]3OP(=O)(O)OC[C@H]3O[C@@H](n4cc(C)c(=O)[nH]c4=O)[C@H](O)[C@@H]3OP(=O)(O)OC[C@H]3O[C@@H](n4cc(C)c(=O)[nH]c4=O)[C@H](O)[C@@H]3OP(=O)(O)OC[C@H]3O[C@@H](n4cnc5c(=O)[nH]c(N)nc54)[C@H](O)[C@@H]3OP(=O)(O)OC[C@H]3O[C@@H](n4cc(C)c(=O)[nH]c4=O)[C@H](O)[C@@H]3OP(=O)(O)OC[C@H]3O[C@@H](n4ccc(N)nc4=O)[C@H](O)[C@@H]3O[PH](O)(O)OC[C@H]3O[C@@H](n4cnc5c(N)ncnc54)[C@H](O)[C@@H]3OP(=O)(O)OC[C@H]3O[C@@H](n4cnc5c(N)ncnc54)[C@H](O)[C@@H]3OP(=O)(O)O)[C@H]2O)c(=O)[nH]c1=O | – | – | – | – | – | Non-toxic | – | – | – | – | –
Cc1cn([C@@H]2O[C@H](COP(=O)(O)O[C@H]3[C@@H](O)[C@H](n4ccc(N)nc4=O)O[C@@H]3COP(=O)(O)O[C@H]3[C@@H](O)[C@H](n4cnc5c(N)ncnc54)O[C@@H]3COP(=O)(O)O[C@H]3[C@@H](O)[C@H](n4cc(C)c(=O)[nH]c4=O)O[C@@H]3COP(=O)(O)O[C@H]3[C@@H](O)[C@H](n4ccc(N)nc4=O)O[C@@H]3COP(=O)(O)O[C@@H]3[C@@H](COP(=O)(O)O[C@H]4[C@@H](O)[C@H](n5ccc(N)nc5=O)O[C@@H]4COP(=O)(O)O[C@H]4[C@@H](O)[C@H](n5cnc6c(N)ncnc65)O[C@@H]4COP(=O)(O)O[C@H]4[C@@H](O)[C@H](n5cnc6c(N)ncnc65)O[C@@H]4COP(=O)(O)O[C@H]4[C@@H](O)[C@H](n5ccc(N)nc5=O)O[C@@H]4COP(=O)(O)O[C@H]4[C@@H](O)[C@H](n5ccc(N)nc5=O)O[C@@H]4COP(=O)(O)O[C@H]4[C@@H](O)[C@H](n5ccc(N)nc5=O)O[C@@H]4COP(=O)(O)O[C@H]4C[C@H](n5cnc6c(N)ncnc65)O[C@@H]4COP(=O)(O)O)OC(n4cnc5c(N)ncnc54)[C@@H]3O)[C@@H](OP(=O)(O)OC[C@H]3O[C@@H](n4ccc(N)nc4=O)[C@H](O)[C@@H]3OP(=O)(O)OC[C@H]3O[C@@H](n4cnc5c(=O)[nH]c(N)nc54)[C@H](O)[C@@H]3OP(=O)(O)OC[C@H]3O[C@@H](n4cnc5c(=O)[nH]c(N)nc54)[C@H](O)[C@@H]3OP(=O)(O)OC[C@H]3O[C@@H](n4ccc(N)nc4=O)[C@H](O)[C@@H]3OP(=O)(O)O)[C@H]2O)c(=O)[nH]c1=O (stereo not given in full) | 50 | – | Dose-dependent effect | Toxic | Active | Non-toxic | Active | 50 | – | – | –
